One may read the ED50 as the dose at which the effect has come halfway, by size or by number of responders. A word on the LD50: it is the dose expected to kill half of the subjects tested. Lower therefore signals a more toxic substance.

For 33 molecules, ED50, LD50 and selectivity ratio results are on record in ChEMBL document CHEMBL1122853, “New bicyclic antidepressant agent. Synthesis and activity of napactadine and related compounds” (J Med Chem, 1985).

Data set [1] concerns Mus musculus. The experiment in a line: Effective dose required to potentiate yohimbine hydrochloride induced lethality in mice, administered intraperitoneally. The class given is functional. As to conditions: ip. In short, it runs like this:
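Male Swiss-Webster or Swiss ND/4 mice, 20-24 g, randomized into groups of 10 and housed five per cage. Test drug in saline given ip, with a saline control group. Yohimbine hydrochloride 20 mg/kg sc was given 30 min later, and mice were then reaggregated.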

The subject of data set [2] is Mus musculus. The data set is described as follows: Effective dose required to prevent reserpine ptosis in mice, administered intraperitoneally. It counts as functional. As to conditions: ip. In a few lines: (§1)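 Male Swiss-Webster or Harlan ICR mice, five per dose. Drug in saline given po or ip per line. Reserpine 2.5 mg/kg ip 30 min later. Complete absence of ptosis at 45 min after reserpine scored as positive. ED50 by Litchfield-Wilcoxon or Horn method, with 95% confidence intervals.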

The subject of data set [3] is Mus musculus. The data set is described as follows: Effective dose required to prevent reserpine ptosis in mice, administered intraperitoneally. The class given is functional, organism-based. In short, it runs like this: as §1
Data set [4] concerns Mus musculus. The experiment in a line: Effective dose required to prevent reserpine ptosis in mice, administered orally(po); NA=Not active at 100 mg/kg. The class given is functional, organism-based. The arrangement: dose 100 mg/kg. In short, it runs like this: as §1
For data set [5], the system named is Mus musculus. The experiment in a line: Effective dose required to prevent reserpine ptosis in mice, administered (po)orally. The class given is functional. In short, it runs like this:
as §1

The test system of data set [6] is Mus musculus. The experiment in a line: Effective dose required to prevent reserpine ptosis in mice, administered orally(po). The class given is functional. In short, it runs like this: as §1
Data set [7] relates to Mus musculus. The experiment in a line: Effective dose required to prevent reserpine ptosis in mice, administered orally. It counts as functional. The note with it: po. In short, it runs like this:
as §1

For data set [8], the system named is Mus musculus. The experiment in a line: Effective dose required to prevent reserpine ptosis in mice administered intraperitoneally. It counts as functional. The note with it: ip. In a few lines:
as §1

In data set [9] the test system is Mus musculus. The data set is described as follows: Effective dose required to prevent reserpine ptosis in mice, administered intraperitoneally; NA=Not active at 46 mg/Kg. The class given is functional, organism-based. In a few lines:
as §1

A short description of data set [10]: Lethal dose in mouse i.p. It counts as toxicity, organism-based. As to conditions: in vivo, ip. In a few lines:
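Male Swiss-Webster albino mice, 20-24 g, in groups of five. Each group received one dose ip in saline (prepared 30 min before injection) at 10 mL/kg. Mice were held singly for about 5 h, then housed together with food and water. Deaths were counted at 1 and 24 h. LD50 by Litchfield-Wilcoxon.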

Data set [11] in a line: Therapeutic index administered intraperitoneally in mouse. It counts as organism-based. As to conditions: in vivo, ip, read-out: Therapeutic index. In a few lines: (§2)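 Index from mouse LD50 over reserpine-ptosis ED50 by the same route. […] Deaths recorded at 1 and 24 h; Litchfield-Wilcoxon calculation.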
Data set [12] concerns Mus musculus. The data set is described as follows: Electrical shock aggression was evaluated in mice, administered intraperitoneally. The note with it: ip. The class given is functional. In short, it runs like this: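 Pairs of mice placed under an inverted 1000 cm3 beaker and shocked through the floor grid (3 mA, 3 Hz) for 2 min. Drug given ip 30 min before testing; scored all-or-none against a saline group. Fighting counted as inhibited when mean attacks fell 1.5 SD below the vehicle mean.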

A short description of data set [13]: Therapeutic index administered perorally in mouse. It counts as organism-based. As to conditions: in vivo, po, read-out: Therapeutic index. In short, it runs like this:
as §2

A short description of data set [14]: Lethal dose in mouse p.o. The class given is toxicity, organism-based. As to conditions: in vivo, po.
In data set [15] the test system is Mus musculus. The data set is described as follows: Effective dose required to prevent reserpine ptosis in mice, administered orally (po). The class given is functional. In a few lines:
as §1

The subject of data set [16] is Mus musculus. The data set is described as follows: Effective dose required to prevent reserpine ptosis in mice administered (po)orally; NA=Not active. The class given is functional, organism-based. In short, it runs like this:
as §1

In data set [17] the test system is Mus musculus. The experiment in a line: Effective dose required to prevent reserpine ptosis in mice, administered intraperitoneally; NA=Not active at 100 mg/kg. It counts as functional, organism-based. The arrangement: dose 100 mg/kg. In a few lines:
as §1

Active and inactive are the calls of the source. The calls are words filed in the database; no cut-off is given here.

For `CC/N=C(/Cc1cccc(C(F)(F)F)c1)NCC.Cl`, the ED50 was found to be 12.8 mg/kg with Mus musculus [1] and 5.1 mg/kg with Mus musculus [2].
Consider `CC/N=C(/COc1cc(Cl)c(Cl)cc1Cl)NCC`, for which the ED50 entry with Mus musculus [3] was “inactive”.
On to `N=C(Cc1ccc2ccccc2c1Cl)N1CCN(C(c2ccccc2)c2ccccc2)CC1`, for which, in the data set with Mus musculus [4], the ED50 result is “inactive”.
For the molecule `C/N=C(/Cc1ccc(OC)c(OC)c1)NC`, the ED50 entry in the data set on Mus musculus [3] was “inactive”.
For `CC/N=C(/Cc1ccc(F)cc1)NCC`, in the data set with Mus musculus [3], the ED50 result was “inactive”.
`C/N=C(/Cc1ccc2cc(O)ccc2c1)NC.Cl` came in with an ED50 with Mus musculus [5] of 23.7 mg/kg.
For the molecule `Cl.N=C(Cc1ccc2ccccc2c1Cl)N1CCN(c2ccccc2)CC1`, the ED50 in the data set on Mus musculus [6] amounted to 16.2 mg/kg.
As to `COc1ccccc1N1CCN(C(=N)Cc2ccc3ccccc3c2)CC1`, the ED50 entry in the data set with Mus musculus [4] was “inactive”.
Consider `Cl.N=C(Cc1ccc2ccccc2c1)N1CCCCC1`, for which the ED50 in the data set on Mus musculus [7] is 11 mg/kg.
In the data set on Mus musculus [5], `C/N=C(/Cc1ccc2ccccc2c1O)NC.Cl` registered an ED50 of 26.1 mg/kg.
As to `CC/N=C(/Cc1c(Cl)ccc(Cl)c1Cl)NCC`, the ED50 entry with Mus musculus [3] is “inactive”.
In turn, `Cl.N=C(Cc1ccc2ccccc2c1)N1CCC(N2CCCCC2)CC1` displayed an ED50 in the data set with Mus musculus [5] of 40.8 mg/kg.
Take `Cl.N=C(Cc1ccc2ccccc2c1Cl)N1CCC(O)(c2ccc(Cl)cc2)CC1`: it took a dose of 10.8 mg/kg to reach the 50% effect level with Mus musculus [6] (ED50).
With `CC(C)/N=C(/N)Cc1ccc2ccccc2c1`, the ED50 result in the data set with Mus musculus [4] is “inactive”.
`Cl.N=C(Cc1ccc2ccccc2c1Cl)N1CCOCC1` showed a median effective dose (ED50) with Mus musculus [6] of 15 mg/kg.
`CC/N=C(/Cc1ccc2ccccc2c1)NCC.Cl`: the values for the ED50 in the data set with Mus musculus [6], with Mus musculus [1] and in the data set on Mus musculus [2] were 31 mg/kg, 19.6 mg/kg and 19.6 mg/kg, respectively.
As for `CC/N=C(/COc1ccc(Cl)c(Cl)c1)NCC.Cl`, the figures for the ED50 in the data set on Mus musculus [1] and in the data set with Mus musculus [2] were 3.5 mg/kg and 3.3 mg/kg, respectively.
In the case of `C/N=C(/COc1ccccc1)NC.Cl`, the ED50 in the data set on Mus musculus [8] worked out at 1.1 mg/kg; in the data set with Mus musculus [1], 2.2 mg/kg.
As for `CC/N=C(/Cc1ccc(Br)cc1)NCC.Cl`, the ED50 in the data set on Mus musculus [1] turned out to be 2.7 mg/kg; in the data set with Mus musculus [2] it was 2.8 mg/kg.
For the molecule `CC/N=C(/Cc1cc(Cl)c(Cl)cc1Cl)NCC`, the ED50 entry in the data set on Mus musculus [9] was “inactive”.
`C/N=C(\NC)c1ccccc1.Cl`: the ED50 in the data set on Mus musculus [1] stood at 4 mg/kg; in the data set with Mus musculus [2], 0.8 mg/kg.
As to `C/N=C(/Cc1ccc2ccccc2c1)NC.Cl` [NAPACTADINE HYDROCHLORIDE], the LD50 came out at 68.1 mg/kg in [10] and 584 mg/kg in data set [14]. Besides, the selectivity ratio in [11] is 5; in [13], 34. The ED50 with Mus musculus [12] was 12.6 mg/kg; in the data set with Mus musculus [6], 17.1 mg/kg; in the data set on Mus musculus [1] it was 0.8 mg/kg; with Mus musculus [2], 12.6 mg/kg.
Regarding `CCC(=O)C1(c2ccccc2)CCN(C(=N)Cc2ccc3ccccc3c2)CC1`, in the data set on Mus musculus [4], the ED50 entry was “inactive”.
With `CC/N=C(/Cc1cccc(C)c1)NCC`, in the data set on Mus musculus [3], the ED50 entry is “inactive”.
Take `C/N=C(\NC)c1ccc(Cl)cc1.Cl`: the LD50 is 108 mg/kg in data set [10] and 200 mg/kg in data set [14]. For the same molecule, the ED50 came out at 6.2 mg/kg in the data set with Mus musculus [15], 6 mg/kg with Mus musculus [1] and 6.8 mg/kg with Mus musculus [2]. For the same molecule, the selectivity ratio in data set [11] worked out at 16; in data set [13] it was 32.
For `C/N=C(/Cc1c(O)ccc2ccccc12)NC`, the ED50 result in the data set on Mus musculus [16] was “inactive”.
As for `CC/N=C(/Cc1ccc(Cl)cc1Cl)NCC`, in the data set on Mus musculus [3], the ED50 result is “inactive”.
`CN(C)CCCN1c2ccccc2CCc2ccccc21` [IMIPRAMINE]: the ED50 in the data set with Mus musculus [5] worked out at 14 mg/kg; in the data set on Mus musculus [12], 23 mg/kg; in the data set with Mus musculus [1], 0.7 mg/kg; with Mus musculus [2], 13 mg/kg.
Regarding `COc1ccc(CC/N=C(/N)Cc2ccc3ccccc3c2)cc1OC`, the ED50 entry in the data set on Mus musculus [4] was “inactive”.
`CC/N=C(/Cc1cccc2ccccc12)NCC`: the ED50 result in the data set on Mus musculus [3] is “inactive”.
`Cl.Cl.N=C(Cc1ccc2ccccc2c1)NCCN1CCOCC1` registered an ED50 in the data set with Mus musculus [5] of 14.7 mg/kg.
For `CC/N=C(/Cc1ccc2cc(C)ccc2c1)NCC`, the ED50 result in the data set with Mus musculus [17] was “inactive”.
On to `CC1CN(C(=N)Cc2ccc3ccccc3c2)CC(C)O1.Cl` (stereo unspecified), for which the 50% effect level in the data set with Mus musculus [5] (ED50) was put at a dose of 28.7 mg/kg.
